Data on four molecules can be found in ChEMBL document CHEMBL1154274, “Oligomeric formylpeptide activity on human neutrophils” (2009).

The nature of experiment [1]: Activation of cellular function of human neutrophils assessed as induction of chemotactic activity at 0.01 uM. In kind it is functional, cell-based. Particulars: Neutrophil. Put shortly: (§1)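 48-well microchemotaxis chamber with peptide in the lower compartment, diluted from 10^-2 M DMSO stock into KRPG with 1 mg/mL BSA; tested 10^-12 to 10^-5 M. Filter migration was scored by the leading-front method. Chemotactic index = (migration to attractant − migration to buffer)/migration to buffer. Five experiments, duplicate.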

The nature of experiment [2]: Activation of cellular function of cytochalasin B-pretreated human neutrophils assessed as induction of superoxide anion production at 10 uM by microplate-based assay. In kind it is functional, cell-based. Particulars: Neutrophil. A digest of the protocol:
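Microplate ferricytochrome c reduction, superoxide dismutase-inhibitable, in KRPG. Wells held 4 × 10^5 neutrophils and 100 nmol cytochrome c. Cells were pre-incubated with cytochalasin B for 5 min. Peptide (10^-10 to 10^-4 M) was added at zero time at 37 °C. A550 minus A468 was converted to nmol O2− using ε 18.5 mM^-1 cm^-1. Five experiments, duplicate.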

A further experiment deals with Neutrophil. Nature of the experiment: Ratio of compound to fMLP-OMe potency for induction of chemotactic activity in human neutrophils. In kind it is functional.
A short description of experiment [3]: Activation of cellular function of cytochalasin B-pretreated human neutrophils assessed as maximal induction of lysozyme release at 10 uM after 15 mins by microplate-based assay. Particulars: Neutrophil. Type of experiment: functional, cell-based. Put shortly: (§2)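 Neutrophils from heparinized peripheral blood of fasting healthy donors (dextran sedimentation, Ficoll-Paque, hypotonic NH4Cl lysis), resuspended in KRPG pH 7.4 with 1 mM MgCl2 and CaCl2. Pre-incubated with cytochalasin B for 15 min at 37 °C, then given peptide (final 10^-10 to 10^-4 M) for 15 min at 37 °C. After centrifugation, lysozyme was read by Micrococcus lysodeikticus lysis rate at 465 nm, as net % of Triton X-100 total. Five experiments, duplicate.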

Experiment [4] is described as follows: Activation of cellular function of cytochalasin B-pretreated human neutrophils assessed as induction of lysozyme release at 1 uM after 15 mins by microplate-based assay. In kind it is functional, cell-based. Particulars: Neutrophil. A digest of the protocol: as §2
A short description of experiment [5]: Activation of cellular function of human neutrophils assessed as chemotactic index at 0.01 uM. In kind it is functional, cell-based. The note with it: Neutrophil. A digest of the protocol: as §1
Experiment [6] can be described thus: Activation of cellular function of human neutrophils assessed as chemotactic index at 0.000001 to 10 uM. Type of experiment: functional, cell-based. Particulars: Neutrophil. Put shortly: as §1

Active and inactive are the calls of the source. The calls are words filed in the database; no cut-off is given here.

Take `COC(=O)[C@H](CCCCN[C@@H](Cc1ccccc1)C(=O)N[C@@H](CC(C)C)C(=O)N[C@H](C=O)CCSC)NC(=O)[C@H](Cc1ccccc1)NC(=O)[C@H](CC(C)C)NC(=O)[C@H](CCSC)NC=O`: the result in experiment [1], in experiment [2] and in experiment [3] was Active. Besides, the Ratio in the experiment with Neutrophil amounted to 10. The Efficacy in experiment [4] stood at 40%.

`COC(=O)[C@H](CCCCN[C@@H](Cc1ccccc1)C(=O)N[C@@H](CC(C)C)C(=O)N[C@H](C=O)CCSC)NC(=O)[C@H](CCCCN[C@@H](Cc1ccccc1)C(=O)N[C@@H](CC(C)C)C(=O)N[C@H](C=O)CCSC)NC(=O)[C@H](Cc1ccccc1)NC(=O)[C@H](CC(C)C)NC(=O)[C@H](CCSC)NC=O`: the result in experiment [1], in experiment [2] and in experiment [3] was Active. Further, the results for the Ratio (in experiment [5]; in the experiment on Neutrophil; in experiment [6]) were 0.9, 10 and 0.95, respectively. Further, in experiment [4], the Efficacy amounted to 40%.

Turning to `COC(=O)[C@H](Cc1ccccc1)NC(=O)[C@H](CC(C)C)NC(=O)[C@H](CCSC)NC=O`, the Ratio in experiment [5] and in experiment [6] was 1.05 in each case. Besides, in experiment [4], the Efficacy worked out at 60%.

For the molecule `COC(=O)C[C@H](NCCCC[C@H](NC(=O)[C@H](Cc1ccccc1)NC(=O)[C@H](CC(C)C)NC(=O)[C@H](CCSC)NC=O)C(=O)OC)C(=O)N[C@@H](Cc1ccccc1)C(=O)N[C@@H](CC(C)C)C(=O)N[C@H](C=O)CCSC`, the result in experiment [1], in experiment [2] and in experiment [3] was Active. The figures for the Ratio (in experiment [5]; in the experiment on Neutrophil; in experiment [6]) were 0.9, 10 and 0.95, respectively. In addition, the Efficacy in experiment [4] came to 20%.
